Source: ChEMBL document CHEMBL4513216, “Probing the Open Global Health Chemical Diversity Library for Multistage-Active Starting Points for Next-Generation Antimalarials” (ACS Infect Dis, 2020)

Test: Toxicity liver stage against HepG2, at 10uM
Assay type: cell-based
Parameters: test concentration 10 uM, cell line HepG2-A16-CD81EGFP
Conditions: human, HepG2-A16-CD81EGFP cells; read-out: INHIBITION
Summary of the method: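 Uninfected HepG2-A16-CD81EGFP cells, 3 × 10^3 per well, 1536-well, plated on prespotted compound at 10 μM final, parasite-free screening media added to match infected plates; puromycin 10 μM positive, DMSO 0.5% negative; run in parallel with 48 h PbLuc assay at 37 °C, 5% CO2; viability by CellTiter-Glo luminescence, normalized to controls.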

Structure (SMILES): CC(=O)N1CCN(Cc2ccc(Cl)c(F)c2)CC(O)C1 (stereo not given)
- cytotoxicity at 10 µM: -1.48%

Structure (SMILES): NC(=O)c1cccc(CC2CCN(C(=O)CO)C2)c1 (stereo not given)
- cytotoxicity at 10 µM: -23.7%

Structure (SMILES): Cc1ccc(C#N)c(N2CCC(c3nccn3Cc3cscn3)CC2)n1
- cytotoxicity at 10 µM: -6.96%

Structure (SMILES): CC(=O)N1CCCCC1c1cc(C(=O)N2CCOCC2)[nH]n1 (stereo not given)
- cytotoxicity at 10 µM: -3.68%

Structure (SMILES): Cc1nnc(C(C)N2CCCN(Cc3ccc(C#N)cc3)CC2)o1 (stereo not given)
- cytotoxicity at 10 µM: -11.1%

Structure (SMILES): c1ccc(Cc2nnc(CN3CCCCC3Cn3cncn3)o2)cc1 (stereo not given)
- cytotoxicity at 10 µM: -20.4%

Structure (SMILES): NC(=O)C1CCCN(C(=O)c2cccc(OCc3cscn3)c2)C1 (stereo not given)
- cytotoxicity at 10 µM: -7.98%

Structure (SMILES): Cc1ccccc1-c1noc(CN2CCOC(Cn3cccn3)C2)n1 (stereo not given)
- cytotoxicity at 10 µM: -5.04%

Structure (SMILES): O=C(c1cnc2c(cnn2C2CCCC2)c1)N1CCN(CCO)CC1
- cytotoxicity at 10 µM: -17.2%

Structure (SMILES): Cc1ccnn1-c1ccc(C(=O)N2CCCC(n3ccnc3)C2)cc1 (stereo not given)
- cytotoxicity at 10 µM: -18.2%

Structure (SMILES): O=C(Cc1n[nH]c2ccccc12)N1CCCC1Cn1cccn1 (stereo not given)
- cytotoxicity at 10 µM: -14.7%

Structure (SMILES): Cc1cc2n(n1)CC(CNCc1ccccc1Cn1cccn1)CN2 (stereo not given)
- cytotoxicity at 10 µM: -13.3%

Structure (SMILES): c1ccc(Cc2noc(CN3CCOC(Cn4cccn4)C3)n2)cc1 (stereo not given)
- cytotoxicity at 10 µM: -6.67%

Structure (SMILES): Cc1csc(C2CCCN(C(=O)c3c[nH]c(C)n3)C2)n1 (stereo not given)
- cytotoxicity at 10 µM: -17%

Structure (SMILES): COc1cc(C(=O)N2CCCC(c3cc(C)[nH]n3)C2)ccc1C (stereo not given)
- cytotoxicity at 10 µM: -17.5%

Structure (SMILES): CCOCC(O)CN1CCN(C(=O)C(C)(C)CC)CC1 (stereo not given)
- cytotoxicity at 10 µM: -20.7%

Structure (SMILES): O=C(c1cc2c(F)cccc2[nH]1)N1CCC(Nc2cccnn2)CC1
- cytotoxicity at 10 µM: -19.3%

Structure (SMILES): COCCCNC(=O)N1CCCC(c2nncn2C)C1 (stereo not given)
- cytotoxicity at 10 µM: -19.7%

Structure (SMILES): Cc1nn(C)c(C)c1C1CCCN1Cc1noc(C2CC2)n1 (stereo not given)
- cytotoxicity at 10 µM: -6.95%

Structure (SMILES): N#Cc1ccccc1OCCN1CCC(N2CCNC2=O)CC1
- cytotoxicity at 10 µM: -8.58%

Structure (SMILES): CC(=O)N1CCCN(C(=O)c2csc(-c3ccc(C)cc3C)n2)CC1
- cytotoxicity at 10 µM: 20.8%

Structure (SMILES): CCc1nc(C)ncc1C(=O)N1CCCC(n2nc(C)nc2C)C1 (stereo not given)
- cytotoxicity at 10 µM: -8.47%

Structure (SMILES): Cc1cc2n(n1)CC(CNCc1ccnc(-n3ccnc3C)c1)CN2 (stereo not given)
- cytotoxicity at 10 µM: -4.95%

Structure (SMILES): CCCOc1ccc(CNC(=O)N2CCC(C(N)=O)C2)cc1 (stereo not given)
- cytotoxicity at 10 µM: -5.87%

Structure (SMILES): CCn1cc(CN2CCCN(C(=O)c3sccc3C#N)CC2)cn1
- cytotoxicity at 10 µM: -6.41%

Structure (SMILES): N#Cc1cccc(S(=O)(=O)NC2CCN(Cc3ccccc3)C2=O)c1 (stereo not given)
- cytotoxicity at 10 µM: -7.18%

Structure (SMILES): CCOC1CCCN(C(=O)c2cnc3c(cnn3C3CCCC3)c2)C1 (stereo not given)
- cytotoxicity at 10 µM: -3.74%

Structure (SMILES): Cc1ncsc1C(=O)NC1CCN(CCC(N)=O)CC1
- cytotoxicity at 10 µM: -10.2%

Structure (SMILES): O=S(=O)(CCCN1CCCC1Cn1cccn1)c1ccccc1 (stereo not given)
- cytotoxicity at 10 µM: -5.18%

Structure (SMILES): COc1ccc(-c2cnc(N)nc2C2CCCNC2)cc1 (stereo not given)
- cytotoxicity at 10 µM: -1.51%

Structure (SMILES): COc1ccc(CN(Cc2ccccn2)Cc2cncn2C)cc1
- cytotoxicity at 10 µM: 9.65%

Structure (SMILES): COCC1CN(C(=O)c2cccc(C)n2)Cc2nccn2C1 (stereo not given)
- cytotoxicity at 10 µM: -103%

Structure (SMILES): COc1ccc(CN2C[C@@H]3COC[C@]3(COc3cccnc3)C2)cc1
- cytotoxicity at 10 µM: -18.4%

Structure (SMILES): Cc1nc(CN2CCC(O)(c3ccccc3F)CC2)c2ccccn12
- cytotoxicity at 10 µM: 2.45%

Structure (SMILES): CCS(=O)(=O)N1CCc2c(COCCN(C)C)cncc2C1
- cytotoxicity at 10 µM: -104%

Structure (SMILES): Cc1ccc(CN2C[C@@H](OCc3ccccn3)[C@H]3COC[C@H]32)o1
- cytotoxicity at 10 µM: -114%

Structure (SMILES): O=C(Cc1cccs1)N1C[C@@H]2CN(Cc3ccoc3)CCO[C@@H]2C1
- cytotoxicity at 10 µM: -70.8%

Structure (SMILES): CN(C)C(=O)CN1C(=O)[C@@H]2CC[C@H]1CN(Cc1ccccc1C#N)C2
- cytotoxicity at 10 µM: 1.22%

Structure (SMILES): O=c1c2c[nH]c(N3CCOCC3)nc-2cn1C1CCS(=O)(=O)C1 (stereo not given)
- cytotoxicity at 10 µM: 3.41%

Structure (SMILES): O=S(=O)(c1ccccc1)N1C2CCC(O)(CC2)C1CN1CCOCC1 (stereo not given)
- cytotoxicity at 10 µM: -4.65%
